Measurements published in ChEMBL document CHEMBL4049426, “Identification of the Clinical Candidate (R)-(1-(4-Fluorophenyl)-6-((1-methyl-1H-pyrazol-4-yl)sulfonyl)-4,4a,5,6,7,8-hexahydro-1H-pyrazolo[3,4-g]isoquinolin-4a-yl)(4-(trifluoromethyl)pyridin-2-yl)methanone (CORT125134): A Selective Glucocorticoid Receptor (GR) Antagonist” (J Med Chem, 2017).

Experiments:
Glucocorticoid receptor [1] = molecular target: T1, Glucocorticoid receptor (Homo sapiens, UniProt P04150); assay: Antagonist activity at glucocorticoid receptor in human HepG2 cells assessed as inhibition of dexamethasone-induced tyrosine amino transferase activity preincubated for 30 mins followed by dexamethasone addition measured after 20 hrs; format: cell-based
T1 sequence (P04150 whole entry): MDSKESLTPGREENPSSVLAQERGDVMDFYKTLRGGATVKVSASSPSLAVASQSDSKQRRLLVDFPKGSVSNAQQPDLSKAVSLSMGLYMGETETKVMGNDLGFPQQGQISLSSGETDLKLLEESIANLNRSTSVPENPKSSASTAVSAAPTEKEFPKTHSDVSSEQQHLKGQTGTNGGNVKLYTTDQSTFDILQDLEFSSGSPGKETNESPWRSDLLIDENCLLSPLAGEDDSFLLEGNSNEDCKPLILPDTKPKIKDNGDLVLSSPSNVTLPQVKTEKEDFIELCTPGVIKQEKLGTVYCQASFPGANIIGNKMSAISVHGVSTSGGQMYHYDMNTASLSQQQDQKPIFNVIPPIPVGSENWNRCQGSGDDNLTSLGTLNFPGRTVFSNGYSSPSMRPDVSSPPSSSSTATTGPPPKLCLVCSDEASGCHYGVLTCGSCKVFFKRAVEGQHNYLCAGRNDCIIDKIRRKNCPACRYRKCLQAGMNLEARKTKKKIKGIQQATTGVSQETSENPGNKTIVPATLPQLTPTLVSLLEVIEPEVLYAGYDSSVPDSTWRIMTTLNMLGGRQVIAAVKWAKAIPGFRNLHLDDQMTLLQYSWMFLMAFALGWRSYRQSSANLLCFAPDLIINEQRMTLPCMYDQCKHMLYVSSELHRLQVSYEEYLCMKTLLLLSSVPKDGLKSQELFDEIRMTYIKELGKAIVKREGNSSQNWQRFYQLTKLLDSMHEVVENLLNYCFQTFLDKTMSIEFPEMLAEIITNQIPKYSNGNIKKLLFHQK

[2] = AUC in Sprague-Dawley CD-1 rat plasma at 5 mg/kg, po administered through gavage measured up to 24 hrs by LC/MS analysis; format: ADME, organism-based; design: dose 5 mg/kg, time < 24 hr, route oral
In short: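 Jugular-catheterized male Sprague Dawley CD-1 rats (220-250g). Oral arm: five rats, 5mg/kg gavage, 1mg/mL in DMSO:0.5% methylcellulose 10:90, 5mL/kg, sampled pre-dose and 0.25-24 h. i.v. arm: three rats, 1mg/kg, 0.5mg/mL in DMSO:PEG400:propylene glycol 10:45:45, sampled pre-dose and 0.08-24 h. Plasma by LC/MS.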

[3] = Cmax in monkey plasma at 20 mg/kg, po measured up to 24 hrs by LC/MS analysis; format: ADME, organism-based, Macaca mulatta; design: dose 20 mg/kg, route oral; conditions: rhesus monkey
In short: (§1)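 Monkey i.v./p.o. study: oral 20mg/kg in 10% DMSO, 0.1% Tween 80, 0.5% hydroxypropylmethylcellulose in water; i.v. dose 1mg/kg.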

[4] = AUC in monkey plasma at 20 mg/kg, po measured up to 24 hrs by LC/MS analysis; format: ADME, organism-based, Macaca mulatta; design: dose 20 mg/kg, time < 24 hr, route oral; conditions: rhesus monkey; in short: as §1
[5] = Oral bioavailability in monkey plasma at 20 mg/kg measured up to 24 hrs by LC/MS analysis; format: ADME, organism-based, Macaca mulatta; conditions: rhesus monkey; in short: as §1
Macaca mulatta = species on record: Macaca mulatta; assay: Agonist activity at monkey glucocorticoid receptor in primary hepatocytes assessed as induction of tyrosine amino transferase activity measured after 20 hrs; format: cell-based
[6] = molecular target: T2, Glucocorticoid receptor (Canis lupus familiaris) (UniProt A0A8C0QLS2); assay: (§2) Agonist activity at dog glucocorticoid receptor in primary hepatocytes assessed as induction of tyrosine amino transferase activity measured after 20 hrs; format: cell-based
T2 sequence (whole entry): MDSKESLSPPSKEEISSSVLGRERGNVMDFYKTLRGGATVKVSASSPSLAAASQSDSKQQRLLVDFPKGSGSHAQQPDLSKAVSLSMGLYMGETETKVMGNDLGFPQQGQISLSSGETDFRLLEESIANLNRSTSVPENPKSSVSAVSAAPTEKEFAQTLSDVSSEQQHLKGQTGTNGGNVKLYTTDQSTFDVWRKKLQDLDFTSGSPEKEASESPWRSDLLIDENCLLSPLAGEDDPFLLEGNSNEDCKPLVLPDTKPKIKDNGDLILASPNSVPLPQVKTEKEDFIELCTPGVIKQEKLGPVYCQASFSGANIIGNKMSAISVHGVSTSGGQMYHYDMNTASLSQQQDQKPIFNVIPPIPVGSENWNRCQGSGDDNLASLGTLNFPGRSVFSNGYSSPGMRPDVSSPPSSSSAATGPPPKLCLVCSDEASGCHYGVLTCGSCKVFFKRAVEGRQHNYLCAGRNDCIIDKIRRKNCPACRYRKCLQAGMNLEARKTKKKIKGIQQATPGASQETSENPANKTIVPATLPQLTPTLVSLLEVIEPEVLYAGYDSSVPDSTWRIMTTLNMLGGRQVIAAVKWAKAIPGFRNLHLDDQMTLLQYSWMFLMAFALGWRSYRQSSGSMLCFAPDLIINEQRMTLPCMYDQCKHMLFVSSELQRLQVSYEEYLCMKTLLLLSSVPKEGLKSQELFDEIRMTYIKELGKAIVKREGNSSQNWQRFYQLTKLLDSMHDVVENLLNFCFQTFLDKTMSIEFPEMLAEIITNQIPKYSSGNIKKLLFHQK

Glucocorticoid receptor [7] = molecular target: T3, Glucocorticoid receptor (Canis lupus familiaris, UniProt A0A8C0QLS2); assay: as §2; format: cell-based
T3 sequence (A0A8C0QLS2 whole entry): T2 sequence (whole entry)

[8] = Protein binding in monkey plasma; format: ADME, cell-free, Macaca mulatta; conditions: rhesus monkey, read-out: PPB (converted)
Cytochrome P450 3A4 = Cytochrome P450 3A4 (Homo sapiens, UniProt P08684); assay: Inhibition of CYP3A4 (unknown origin); format: ADME
Cytochrome P450 2B6 = molecular target: T4, Cytochrome P450 2B6 (Homo sapiens, UniProt P20813); assay: Time-dependent inhibition of CYP2B6 (unknown origin); format: ADME
T4 sequence (P20813 whole entry): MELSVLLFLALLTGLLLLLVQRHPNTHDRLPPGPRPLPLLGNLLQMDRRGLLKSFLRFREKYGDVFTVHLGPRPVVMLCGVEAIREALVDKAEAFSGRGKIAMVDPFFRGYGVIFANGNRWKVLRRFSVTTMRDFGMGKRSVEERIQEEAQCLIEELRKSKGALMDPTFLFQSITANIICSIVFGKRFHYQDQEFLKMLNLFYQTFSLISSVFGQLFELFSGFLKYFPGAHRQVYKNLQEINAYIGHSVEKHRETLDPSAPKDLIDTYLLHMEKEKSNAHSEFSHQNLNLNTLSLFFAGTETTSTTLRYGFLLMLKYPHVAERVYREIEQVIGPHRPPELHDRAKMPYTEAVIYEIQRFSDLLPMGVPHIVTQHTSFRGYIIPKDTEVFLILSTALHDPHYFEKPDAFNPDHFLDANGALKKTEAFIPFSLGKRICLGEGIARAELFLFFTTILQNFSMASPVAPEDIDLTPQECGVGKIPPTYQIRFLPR

Cytochrome P450 2C19 = Cytochrome P450 2C19 (Homo sapiens, UniProt P33261); assay: Time-dependent inhibition of CYP2C19 (unknown origin); format: ADME
Cytochrome P450 2D6 = Cytochrome P450 2D6 (Homo sapiens, UniProt P10635); assay: Time-dependent inhibition of CYP2D6 (unknown origin); format: ADME
[9] = molecular target: T5, Glucocorticoid receptor (Homo sapiens) (UniProt P04150); assay: Agonist activity at glucocorticoid receptor in human primary hepatocytes assessed as induction of tyrosine amino transferase activity measured after 20 hrs relative to control; format: cell-based
T5 sequence (whole entry): T1 sequence (P04150 whole entry)

Cytochrome P450 2C19, sequence (P33261 whole entry): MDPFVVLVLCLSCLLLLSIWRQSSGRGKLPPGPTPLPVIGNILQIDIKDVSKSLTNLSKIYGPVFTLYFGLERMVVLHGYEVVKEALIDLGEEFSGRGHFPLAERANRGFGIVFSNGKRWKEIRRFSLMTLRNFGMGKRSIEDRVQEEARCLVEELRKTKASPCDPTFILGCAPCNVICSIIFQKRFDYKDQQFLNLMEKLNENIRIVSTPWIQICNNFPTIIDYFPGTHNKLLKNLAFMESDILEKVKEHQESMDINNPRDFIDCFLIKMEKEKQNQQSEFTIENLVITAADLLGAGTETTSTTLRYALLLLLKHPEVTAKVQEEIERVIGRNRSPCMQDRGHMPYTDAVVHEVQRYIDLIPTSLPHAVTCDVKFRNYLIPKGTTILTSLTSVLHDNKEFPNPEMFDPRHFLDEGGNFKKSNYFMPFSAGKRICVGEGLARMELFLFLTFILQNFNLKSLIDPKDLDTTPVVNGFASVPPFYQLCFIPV
Cytochrome P450 2D6, sequence (P10635 whole entry): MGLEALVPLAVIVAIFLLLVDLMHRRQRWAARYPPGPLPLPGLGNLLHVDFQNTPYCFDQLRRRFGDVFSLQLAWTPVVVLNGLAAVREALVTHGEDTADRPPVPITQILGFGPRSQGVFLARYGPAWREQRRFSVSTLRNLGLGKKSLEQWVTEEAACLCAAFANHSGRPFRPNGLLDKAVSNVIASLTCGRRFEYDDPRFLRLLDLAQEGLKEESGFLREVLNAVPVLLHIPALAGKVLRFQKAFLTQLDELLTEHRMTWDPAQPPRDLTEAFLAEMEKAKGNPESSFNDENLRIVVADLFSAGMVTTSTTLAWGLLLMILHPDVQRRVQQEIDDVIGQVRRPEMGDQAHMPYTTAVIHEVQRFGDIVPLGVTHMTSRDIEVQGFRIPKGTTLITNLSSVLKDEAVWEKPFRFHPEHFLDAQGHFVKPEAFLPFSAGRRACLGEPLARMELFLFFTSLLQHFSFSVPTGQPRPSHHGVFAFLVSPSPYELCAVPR
Cytochrome P450 3A4, sequence (P08684 whole entry): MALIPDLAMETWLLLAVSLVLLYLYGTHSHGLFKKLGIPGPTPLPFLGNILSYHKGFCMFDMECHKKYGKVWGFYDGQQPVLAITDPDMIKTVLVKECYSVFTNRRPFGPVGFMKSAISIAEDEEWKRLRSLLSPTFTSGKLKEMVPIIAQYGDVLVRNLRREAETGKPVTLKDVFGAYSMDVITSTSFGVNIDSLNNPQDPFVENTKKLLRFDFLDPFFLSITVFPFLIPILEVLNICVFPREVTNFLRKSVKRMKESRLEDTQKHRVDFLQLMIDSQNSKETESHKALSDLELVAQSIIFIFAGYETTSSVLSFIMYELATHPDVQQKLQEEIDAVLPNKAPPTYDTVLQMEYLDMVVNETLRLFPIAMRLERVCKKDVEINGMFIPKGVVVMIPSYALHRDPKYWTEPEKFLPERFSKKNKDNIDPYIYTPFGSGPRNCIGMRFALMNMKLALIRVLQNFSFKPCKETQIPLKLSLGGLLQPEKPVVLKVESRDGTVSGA

Which results are given for `Cn1cc(S(=O)(=O)N2CCC3=Cc4c(cnn4-c4ccc(F)cc4)C[C@]3(C(=O)c3cc(C(F)(F)F)ccn3)C2)cn1` [RELACORILANT]?
Ki (Glucocorticoid receptor [1]): 0.0072 µM; AUC at 24 h [2]: 1550 ng·h/mL; Cmax [3]: 1140 ng/mL; AUC at 24 h [4]: 11700 ng·h/mL; bioavailability [5]: 88%; Emax (Macaca mulatta): 0%; Emax [6]: 80%; EC50 (Glucocorticoid receptor [7]): > 10 µM; fraction unbound [8]: 0.011; IC50 (Cytochrome P450 3A4): 1.3 µM; TDI (Cytochrome P450 2B6): Not Active; TDI (Cytochrome P450 2C19): Not Active; TDI (Cytochrome P450 2D6): Not Active; Emax [9]: 0%
